Reference: PubChem BioAssay AID504899 (The Scripps Research Institute Molecular Screening Center, 2011)

Tested on: DIO C57BL/6 mice, hepatic G6Pase mRNA, 15 mg/kg ip 6 d
Test: liver G6Pase and PEPCK expression, blood glucose – diet-induced obese mice, pyruvate tolerance test, powder sample, in vivo study for RORA inverse agonist project, late-stage follow-up (AID 504899)
Settings: stronger effect = lower value
Outline: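 System – male diet-induced obese C57BL/6 mice, 30 weeks old, fed 65% kcal high-fat diet · Dosing – 15 mg/kg ip b.i.d. for 6 days · Times – 6 h fasting, glucose 0–60 min after pyruvate · Technique – glucometer blood glucose plus liver gene mRNA · Read-out basis – gene expression and glucose as % of vehicle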

O=S(=O)(Nc1ccc(C(O)(C(F)(F)F)C(F)(F)F)cc1)c1cccs1
PEPCK mRNA expression (DIO C57BL/6 mice, 15 mg/kg ip 6 d, measured here: hepatic PEPCK mRNA, % control): 51%
blood glucose (DIO C57BL/6 mice, 15 mg/kg ip 6 d, measured here: pyruvate tolerance test blood glucose): 76%
G6Pase mRNA expression (dose or concentration not given here): 52%
